Data: ChEMBL document CHEMBL1121537, “Anticoccidial derivatives of 6-azauracil. 3. Synthesis, high activity, and short plasma half-life of 1-phenyl-6-azauracils containing sulfonamide substituents” (J Med Chem, 1980)

Assays:
[1] = tested on: Eimeria tenella; experiment: Minimum effective concentration required to prevent formation of detectable lesions in Eimeria tenella infected leghorn cockerels.; assay type: functional; conditions: read-out: MEC
Outline: (§1)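 Leghorn cockerels infected with Eimeria tenella, screened by a modified version of a published screening method. The minimum effective concentration, in ppm, is the lowest level that prevents detectable lesions.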

[2] = Half life in plasma of young cockerels; assay type: ADME, organism-based, Gallus gallus; conditions: male, chicken
Outline: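 Plasma half-life in young cockerels, about 10 days old, determined by a previously described method.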

[3] = organism: Gallus gallus; experiment: Minimum effective concentration required to prevent formation of detectable lesions in Eimeria tenella infected leghorn cockerels; value ranges from 15 to 30; assay type: functional; outline: as §1
[4] = tested on: Gallus gallus; experiment: Plasma level measured 3h after oral administration of 4-5 mg/kg body weight in young cockerels; assay type: functional, organism-based
Outline: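 Young cockerels, about 10 days old, given 4-5 mg/kg body weight orally; drug level in plasma measured 3 h after dosing, in mcg/mL.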

[5] = tested on: Eimeria tenella; experiment: The compound was evaluated for the variations in the vulnerability to Eimeria tenella; assay type: functional; conditions: read-out: MEC
[6] = tested on: Eimeria acervulina; experiment: The compound was evaluated for the variations in the vulnerability to Eimeria acervulina; assay type: functional; conditions: read-out: MEC
[7] = tested on: Eimeria brunetti; experiment: The compound was evaluated for the variations in the vulnerability to Eimeria brunetti; assay type: functional; conditions: read-out: MEC
[8] = tested on: Eimeria necatrix; experiment: The compound was evaluated for the variations in the vulnerability to Eimeria necatrix; assay type: functional; conditions: read-out: MEC
[9] = Half life in plasma of older birds; assay type: ADME, organism-based, Gallus gallus; conditions: chicken
Outline: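 Plasma half-life in older birds, about 9-10 weeks old, determined by a previously described method.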

[10] = tested on: Gallus gallus; experiment: Plasma level measured 3h after oral administration of 4-5 mg/kg body weight in older birds; assay type: functional, organism-based
Outline: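 Older birds, about 9-10 weeks old, given 4-5 mg/kg body weight orally; drug level in plasma measured 3 h after dosing, in mcg/mL.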

[11] = organism: Gallus gallus; experiment: Minimum effective concentration required to prevent formation of detectable lesions in Eimeria tenella infected leghorn cockerels; Value ranges from 60-120; assay type: functional; outline: as §1
[12] = organism: Gallus gallus; experiment: Minimum effective concentration required to prevent formation of detectable lesions in Eimeria tenella infected leghorn cockerels; assay type: functional; outline: as §1
[13] = organism: Gallus gallus; experiment: The compound was evaluate for the minimum amount required to prevent formation of detectable disease lesions against Eimeria tenella infections.; assay type: functional; outline: as §1
[14] = tested on: Eimeria tenella; experiment: The compound was evaluated for the variations in the vulnerability to Eimeria tenella,; assay type: functional; conditions: read-out: MEC
[15] = tested on: Eimeria acervulina; experiment: The compound was evaluated for the variations in the vulnerability to Eimeria acervulina; value ranges from 15-30; assay type: functional; conditions: read-out: MEC
[16] = tested on: Eimeria maxima; experiment: The compound was evaluated for the variations in the vulnerability to Eimeria maxima; assay type: functional; conditions: read-out: MEC

Structure (SMILES) | minimal effective concentration [1] | further results
Cc1cc(-n2ncc(=O)[nH]c2=O)cc(Cl)c1S(=O)(=O)N1CCSCC1 | 120 µg/mL | –
COc1ccc(NS(=O)(=O)c2c(C)cc(-n3ncc(=O)[nH]c3=O)cc2C)cc1 | > 250 µg/mL | –
O=c1cnn(-c2ccc(S(=O)(=O)N3CCCC3)c(Cl)c2)c(=O)[nH]1 | 250 µg/mL | –
CCCCN(CC#N)S(=O)(=O)c1ccc(-n2ncc(=O)[nH]c2=O)cc1Cl | > 120 µg/mL | –
Cc1cc(-n2ncc(=O)[nH]c2=O)ccc1S(=O)(=O)N1CCOCC1 | – | half-life [2]: 66 min; MEC [3]: 15 p.p.m.; Plasma level [4]: 3.1 µg/mL; minimal effective concentration [5]: 15 µg/mL; minimal effective concentration [6]: 30 µg/mL
C=CCN(C)S(=O)(=O)c1ccc(-n2ncc(=O)[nH]c2=O)cc1Cl | 60 µg/mL | –
Cc1cc(-n2ncc(=O)[nH]c2=O)cc(C)c1S(=O)(=O)N1CCCC1 | 60 µg/mL | –
O=c1cnn(-c2ccc(S(=O)(=O)NC3CCCCC3)c(Cl)c2)c(=O)[nH]1 | > 500 µg/mL | –
Cc1cc(-n2ncc(=O)[nH]c2=O)cc(C)c1S(=O)(=O)N1CCOCC1 | 15 µg/mL | half-life [2]: 90 min; Plasma level [4]: 0.95 µg/mL; minimal effective concentration [5]: 15 µg/mL; minimal effective concentration [6]: 50 µg/mL; minimal effective concentration [7]: 30 µg/mL; minimal effective concentration [8]: 15 µg/mL
O=c1cnn(-c2ccccc2)c(=O)[nH]1 | 500 µg/mL | half-life [2]: 480 min
O=c1cnn(-c2ccc(S(=O)(=O)N3CCCCC3)cc2)c(=O)[nH]1 | 250 µg/mL | –
O=c1cnn(-c2ccc(S(=O)(=O)Nc3cccc(Cl)c3)c(Cl)c2)c(=O)[nH]1 | > 500 µg/mL | –
CN(Cc1ccc(Cl)cc1)S(=O)(=O)c1ccc(-n2ncc(=O)[nH]c2=O)cc1Cl | 500 µg/mL | –
O=c1cnn(-c2cc(Cl)cc(Cl)c2)c(=O)[nH]1 | 4 µg/mL | half-life [9]: 9000 min; half-life [2]: 3360 min; Plasma level [10]: 24.3 µg/mL; Plasma level [4]: 14.5 µg/mL
Cc1cc(-n2ncc(=O)[nH]c2=O)ccc1S(=O)(=O)N1CCN(C=O)CC1 | 500 µg/mL | –
O=c1cnn(-c2ccc(S(=O)(=O)N3CCC(Cc4ccccc4)CC3)c(Cl)c2)c(=O)[nH]1 | > 250 µg/mL | –
Cc1ccc(NS(=O)(=O)c2ccc(-n3ncc(=O)[nH]c3=O)cc2Cl)cc1Cl | > 250 µg/mL | –
O=c1cnn(-c2ccc(S(=O)(=O)N(Cc3ccccc3)Cc3ccccc3)c(Cl)c2)c(=O)[nH]1 | > 250 µg/mL | –
CCN(C(C)C)S(=O)(=O)c1ccc(-n2ncc(=O)[nH]c2=O)cc1C | 500 µg/mL | –
CCOC(=O)N1CCN(S(=O)(=O)c2ccc(-n3ncc(=O)[nH]c3=O)cc2Cl)CC1 | > 250 µg/mL | –
CN(CCO)S(=O)(=O)c1ccc(-n2ncc(=O)[nH]c2=O)cc1Cl | > 120 µg/mL | –
O=c1cnn(-c2ccc(S(=O)(=O)Cl)cc2)c(=O)[nH]1 | > 250 µg/mL | –

Structure (SMILES) | minimal effective concentration [1] | further results
O=C1CCN(S(=O)(=O)c2ccc(-n3ncc(=O)[nH]c3=O)cc2Cl)CC1 | > 250 µg/mL | –
O=c1cnn(-c2cc(Br)c(S(=O)(=O)N3CCOCC3)c(Br)c2)c(=O)[nH]1 | > 30 µg/mL | –
C=CCN(C)S(=O)(=O)c1ccc(-n2ncc(=O)[nH]c2=O)cc1C | 120 µg/mL | –
CCCN(CCC)S(=O)(=O)c1ccc(-n2ncc(=O)[nH]c2=O)cc1Cl | > 250 µg/mL | –
CN(Cc1ccccc1)S(=O)(=O)c1ccc(-n2ncc(=O)[nH]c2=O)cc1Cl | – | MEC [11]: 60 p.p.m.
NS(=O)(=O)c1ccc(-n2ncc(=O)[nH]c2=O)cc1Cl | > 120 µg/mL | –
CCCN(C)S(=O)(=O)c1ccc(-n2ncc(=O)[nH]c2=O)cc1Cl | 250 µg/mL | –
Cc1cc(-n2ncc(=O)[nH]c2=O)ccc1S(=O)(=O)N(C)C1CCCC1 | > 120 µg/mL | –
CN(c1ccccc1)S(=O)(=O)c1ccc(-n2ncc(=O)[nH]c2=O)cc1Cl | > 250 µg/mL | –
O=c1cnn(-c2cc(Cl)c(Cl)c(Cl)c2)c(=O)[nH]1 | 4 µg/mL | –
Cc1cc(-n2ncc(=O)[nH]c2=O)cc(C)c1S(=O)(=O)N(C)Cc1ccccc1 | 60 µg/mL | –
CCOC(CN(CC(OCC)OCC)S(=O)(=O)c1ccc(-n2ncc(=O)[nH]c2=O)cc1Cl)OCC | 250 µg/mL | –
C=CCN(CC=C)S(=O)(=O)c1ccc(-n2ncc(=O)[nH]c2=O)cc1Cl | 250 µg/mL | –
Cc1cc(-n2ncc(=O)[nH]c2=O)cc(C)c1S(=O)(=O)Cl | 250 µg/mL | –
NS(=O)(=O)c1ccc(NS(=O)(=O)c2ccc(-n3ncc(=O)[nH]c3=O)cc2)cc1 | 500 µg/mL | –
Cc1cc(-n2ncc(=O)[nH]c2=O)cc(C)c1S(=O)(=O)N(C)C | 60 µg/mL | –
O=c1cnn(-c2ccc(S(=O)(=O)N3CCOCC3)cc2)c(=O)[nH]1 | > 250 µg/mL | –
CCN(CC)S(=O)(=O)c1c(C)cc(-n2ncc(=O)[nH]c2=O)cc1Cl | 250 µg/mL | –
O=c1cnn(-c2ccc(S(=O)(=O)N3CCCCC3)c(Cl)c2)c(=O)[nH]1 | 250 µg/mL | –
Cc1cc(Cl)cc(-n2ncc(=O)[nH]c2=O)c1 | 15 µg/mL | half-life [9]: 1200 min; Plasma level [10]: 21.7 µg/mL
Cc1cc(-n2ncc(=O)[nH]c2=O)cc(Cl)c1S(=O)(=O)N(C)C | 60 µg/mL | –
CCN(C)S(=O)(=O)c1ccc(-n2ncc(=O)[nH]c2=O)cc1Cl | 120 µg/mL | –

Structure (SMILES) | minimal effective concentration [1] | further results
O=c1cnn(-c2ccc(S(=O)(=O)N3CCC(O)CC3)c(Cl)c2)c(=O)[nH]1 | > 250 µg/mL | –
Cc1cc(-n2ncc(=O)[nH]c2=O)cc(Cl)c1S(=O)(=O)N1CCOCC1 | 10 µg/mL | half-life [2]: 60 min; Plasma level [4]: 0.38 µg/mL; minimal effective concentration [5]: 10 µg/mL; minimal effective concentration [6]: 60 µg/mL
Cc1cc(C)cc(-n2ncc(=O)[nH]c2=O)c1 | 30 µg/mL | half-life [9]: 720 min; half-life [2]: 360 min; Plasma level [10]: 22.4 µg/mL; Plasma level [4]: 8.1 µg/mL
O=c1cnn(-c2ccc(S(=O)(=O)N3CCOCC3)c(Cl)c2)c(=O)[nH]1 | 30 µg/mL | half-life [2]: 126 min; Plasma level [4]: 1.9 µg/mL; minimal effective concentration [5]: 30 µg/mL; minimal effective concentration [6]: 120 µg/mL
Cc1cccc(-n2ncc(=O)[nH]c2=O)c1 | – | MEC [12]: >120 p.p.m.
COc1c(Cl)cc(-n2ncc(=O)[nH]c2=O)cc1Cl | 250 µg/mL | half-life [2]: 120 min
Cc1cc(Cl)cc(NS(=O)(=O)c2ccc(-n3ncc(=O)[nH]c3=O)cc2Cl)c1 | > 250 µg/mL | –
O=c1cnn(-c2ccc(S(=O)(=O)Nc3c(F)c(F)c(F)c(F)c3F)c(Cl)c2)c(=O)[nH]1 | > 60 µg/mL | –
O=c1cnn(-c2ccc(S(=O)(=O)NC3CCCCCCC3)c(Cl)c2)c(=O)[nH]1 | > 250 µg/mL | –
O=c1cnn(-c2ccc(S(=O)(=O)N3CCSCC3)c(Cl)c2)c(=O)[nH]1 | 60 µg/mL | –
O=c1cnn(-c2ccc(S(=O)(=O)N3CCSC3)c(Cl)c2)c(=O)[nH]1 | > 120 µg/mL | –
CC(C)(C)CC(C)(C)NS(=O)(=O)c1ccc(-n2ncc(=O)[nH]c2=O)cc1 | > 120 µg/mL | –
COCCN(CCOC)S(=O)(=O)c1c(C)cc(-n2ncc(=O)[nH]c2=O)cc1C | 250 µg/mL | –
O=c1cnn(-c2cc(Cl)c(N3CCOCC3)c(Cl)c2)c(=O)[nH]1 | – | MEC [13]: 15 p.p.m.; minimal effective concentration [14]: 15 µg/mL; minimal effective concentration [15]: 30 µg/mL; minimal effective concentration [16]: 15 µg/mL
CN(C1CCCC1)S(=O)(=O)c1ccc(-n2ncc(=O)[nH]c2=O)cc1Cl | > 120 µg/mL | –
O=c1cnn(-c2cccc(Cl)c2)c(=O)[nH]1 | 120 µg/mL | –
CN(C)S(=O)(=O)c1ccc(-n2ncc(=O)[nH]c2=O)cc1Cl | 250 µg/mL | –
O=c1cnn(-c2cc(Cl)c(S(=O)(=O)N3CCOCC3)c(Cl)c2)c(=O)[nH]1 | – | MEC [13]: 30 p.p.m.; minimal effective concentration [5]: 15 µg/mL; minimal effective concentration [6]: 30 µg/mL
CCCN(C)S(=O)(=O)c1c(C)cc(-n2ncc(=O)[nH]c2=O)cc1C | 120 µg/mL | –
O=c1cnn(-c2ccc(S(=O)(=O)NCc3ccccc3Cl)c(Cl)c2)c(=O)[nH]1 | > 250 µg/mL | –
